Source: ChEMBL document CHEMBL2163303, “The development of first Staphylococcus aureus SplB protease inhibitors: phosphonic analogues of glutamine” (Bioorg Med Chem Lett, 2012)
The source made the active and inactive calls. No cut-off for these calls is given here.

Key:
[1] = Ratio of rate of irreversible step k2 to Ki for subtilisin using fluorogenic Suc-Ala-Ala-Pro-Phe-AMC as substrate by spectrofluorometry
How it was run: (§1)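 Run in 0.1 M HEPES, 0.5 M NaCl, 0.03% Triton X-100, pH 7.5, 37 °C, with chymotrypsin at 3 nM or subtilisin at 5 nM. Enzyme added to Suc-Ala-Ala-Pro-Phe-AMC plus excess inhibitor, read at Ex 350/Em 460 nm. k_obs taken from progress curves; k2/Ki derived via a Km-corrected irreversible-inhibition model.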

[2] = Ratio of rate of irreversible step k2 to Ki for chymotrypsin using fluorogenic Suc-Ala-Ala-Pro-Phe-AMC as substrate by spectrofluorometry; how it was run: as §1
[3] = biological target: T1, Serine protease SplB (Staphylococcus aureus) (UniProt Q53781); experiment: Ratio of rate of irreversible step k2 to Ki for Staphylococcus aureus SplB using fluorogenic […] as substrate up to 200 uM by spectrofluorometry
T1 sequence (whole entry): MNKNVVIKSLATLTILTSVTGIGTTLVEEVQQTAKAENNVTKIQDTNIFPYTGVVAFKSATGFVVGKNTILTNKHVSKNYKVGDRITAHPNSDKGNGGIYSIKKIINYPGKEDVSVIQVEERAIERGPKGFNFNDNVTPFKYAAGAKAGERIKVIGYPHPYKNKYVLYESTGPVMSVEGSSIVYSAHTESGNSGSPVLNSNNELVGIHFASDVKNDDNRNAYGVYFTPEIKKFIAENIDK
How it was run: (§2)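 Enzyme added to substrate plus excess inhibitor in 0.1 M Tris-HCl, 0.01% Triton X-100, pH 7.6, 37 °C; SplB at 100 nM. Ac-Trp-Glu-Leu-Gln-ACC read at Ex 355/Em 460 nm. Pseudo-first-order k_obs taken from progress curves; k2/Ki fitted using substrate Km.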

Serine protease SplB = biological target: T2, Serine protease SplB (Staphylococcus aureus, UniProt Q53781); experiment: Inhibition of Staphylococcus aureus SplB using fluorogenic […] as substrate by spectrofluorometry; how it was run: as §2
T2 sequence (Q53781 whole entry): T1 sequence (whole entry)

[4] = Inhibition of subtilisin using fluorogenic Suc-Ala-Ala-Pro-Phe-AMC as substrate by spectrofluorometry; how it was run: as §1
[5] = Inhibition of chymotrypsin using fluorogenic Suc-Ala-Ala-Pro-Phe-AMC as substrate by spectrofluorometry; how it was run: as §1
[6] = biological target: T1, Serine protease SplB (Staphylococcus aureus); experiment: Inhibition of Staphylococcus aureus SplB using fluorogenic […] as substrate up to 200 uM by spectrofluorometry; how it was run: as §2

Compound | Ratio [1] [M⁻¹ s⁻¹] | Ratio [2] [M⁻¹ s⁻¹] | Ratio [3] [M⁻¹ s⁻¹] | Ki (Serine protease SplB) [µM] | Ki [4] [µM] | Ki [5] [µM] | inhibition [6]
CC(C)CC(NC(=O)OCc1ccccc1)C(=O)NC(CCC(N)=O)P(=O)(Oc1ccccc1)Oc1ccccc1 (mixture of isomers) | < 10 | < 10 | < 10 | > 200 | > 200 | > 200 | inactive
COc1ccc(OP(=O)(Oc2ccc(OC)cc2)C(CCC(N)=O)NC(=O)C(CC(C)C)NC(=O)OCc2ccccc2)cc1 (mixture of isomers) | 57 | < 10 | < 10 | > 200 | 35 | > 200 | inactive
CCc1ccc(OP(=O)(Oc2ccc(CC)cc2)C(CCC(N)=O)NC(=O)C(CC(C)C)NC(=O)OCc2ccccc2)cc1 (mixture of isomers) | < 10 | < 10 | < 10 | > 200 | > 200 | > 200 | inactive
NC(=O)CCC(NC(=O)OCc1ccccc1)P(=O)(Oc1ccccc1)Oc1ccccc1 (racemic) | < 10 | < 10 | < 10 | > 200 | > 200 | > 200 | inactive
COc1ccc(OP(=O)(Oc2ccc(OC)cc2)C(CCC(N)=O)NC(=O)OCc2ccccc2)cc1 (racemic) | 33 | < 10 | < 10 | > 200 | 111 | > 200 | inactive
CC(C)(C)c1ccc(OP(=O)(Oc2ccc(C(C)(C)C)cc2)C(CCC(N)=O)NC(=O)OCc2ccccc2)cc1 (racemic) | < 10 | < 10 | < 10 | > 200 | > 200 | > 200 | inactive
CCc1ccc(OP(=O)(Oc2ccc(CC)cc2)C(CCC(N)=O)NC(=O)OCc2ccccc2)cc1 (racemic) | < 10 | < 10 | < 10 | > 200 | > 200 | > 200 | inactive
CC(C)CC(NC(=O)OCc1ccccc1)C(=O)NC(CCC(N)=O)P(=O)(Oc1ccc(C(C)(C)C)cc1)Oc1ccc(C(C)(C)C)cc1 (racemic) | < 10 | < 10 | < 10 | > 200 | > 200 | > 200 | inactive
